# FID counter – displaces DNA intercalator in HCV helicase counter-screen. DNA fluorescent intercalator displacement, fluorescence. 290,000 tested, 0.17% active. inhibition, % at 7.9 µM; in the data active = inhibition above about 37%;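 note: 0% = vehicle and 100% = reference compound; higher means more ethidium bromide displaced from hairpin DNA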
# NALP1 yeast inh – NALP1 inhibition; S. cerevisiae NALP1/ASC/caspase-1 growth, X-gal OD620, 72 h; inhibition, % at 10 µM; 280,000 tested, 0.61% active; AID 2071; in the data active = inhibition mostly above about 24%, no sharp cut-off; inactive = mostly below about 32%
# IMP-1 inhibitor – inhibitors of Pseudomonas aeruginosa IMP-1 metallo-beta-lactamase; purified IMP-1, nitrocefin hydrolysis, epi-absorbance fluorescence; inhibition, % at 5.6 µM; 290,000 tested, 0.45% active; AID 1556;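 active = inhibition above the mean plus 3 SD of all compounds in the same screening run, cut at about 4.5% in these data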;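 note: 0% = IMP-1 with DMSO and 100% = DMSO wells lacking enzyme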
#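 Material – recombinant IMP-1 enzyme, purified · Amount – IMP-1 0.2 nM before substrate addition · Medium – HEPES buffer pH 7.1 with ZnSO4 and Brij 35 · Timing – 25 °C, 15 min preincubation, 25 min reaction · Measured by – plate fluorescence quenching by hydrolysis product, ex 480/em 530 nm · Read-out – percent enzyme inhibition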
# VIM-2 inhibitor – inhibitors of Pseudomonas aeruginosa VIM-2 metallo-beta-lactamase; purified VIM-2, nitrocefin hydrolysis, epi-absorbance fluorescence; inhibition, % at 5.6 µM; 290,000 tested, 0.89% active; AID 1527;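 active = inhibition above the mean of all tested compounds plus 3 SD, cutoff set per screening run, cut at about 7.5% in these data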;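 note: red hydrolysis product quenches plate fluorescence so inhibitors raise well fluorescence; 0% = enzyme with DMSO and 100% = DMSO without enzyme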
# UBC9 SUMO inh – blocks human SUMOylation mediated by UBC9. P63279. HTRF SUMOylation assay, SAE1/SAE2 + UBC9, in vitro. inhibition, % at 35 µM. 290,000 tested, 0.36% active. AID 2006; in the data active = inhibition above about 50%, passing the limit was not always enough
# Target sequence (P63279 whole entry, looked up): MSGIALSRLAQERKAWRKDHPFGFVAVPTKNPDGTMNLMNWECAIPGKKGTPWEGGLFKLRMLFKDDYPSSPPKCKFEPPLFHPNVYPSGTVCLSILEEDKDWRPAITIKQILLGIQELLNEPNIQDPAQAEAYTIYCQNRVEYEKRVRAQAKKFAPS
# Mot1-301 SUMO – blocks SUMOylation pathway, rescuing yeast Mot1-301 growth | S. cerevisiae Mot1-301 growth rescue, ATP luminescence, 38.5C; percent above DMSO median, 100 means doubled | 320,000 tested, 1% active | growth rescue, % at 18.8 µM;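 active = every valid replicate shows activation above 250% relative to neutral control wells; inactive = the rest, any valid replicate at or below 250%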;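 note: OY570 slx delta 5 strain wells were the positive control but not used for scaling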
# Active calls of the source: *; . = no result shown; + = active, no number. Most compounds without a hit are left out; they make up all but 2.9% or so of the library.
SMILES,FID counter,NALP1 yeast inh,IMP-1 inhibitor,VIM-2 inhibitor,UBC9 SUMO inh,Mot1-301 SUMO
O=C(Cc1ccc(Cl)cc1)Oc1cccc2cccnc12,-2.7,78.1*,-1.6,-2.5,8.4,-7.4
CCn1c2ccccc2c2nc3ccccc3nc21,-2.6,6.8,1.9,9.9*,15.4,-12.2
Cc1nc2scc(-c3cccs3)c2c(=O)[nH]1,-1.5,12.5,-2.8,-2.7,12.0,4.8
Cc1ccccc1NC(=O)CC(C)S(=O)(=O)c1ccc2c(c1)NC(=O)CO2 (stereo not drawn),-11.4,11.5,-0.2,1.3,-2.6,133.5
COc1ccc(-c2csc(NC3CCCCC3)n2)c(OC)c1,-0.2,10.7,8.0*,-2.1,11.5,55.5
O=C1OCCC1Sc1nnc(-c2ccc(Cl)cc2Cl)o1 (stereo not drawn),-6.3,11.4,-1.4,1.7,7.6,9.6
Cc1ccc(CN2CCN(/N=C\c3cccc([N+](=O)[O-])c3)CC2)cc1,6.0,8.7,-2.8,-4.0,6.7,647.2
COc1ccc(-c2cc(C(F)(F)F)n3nc(C(=O)NCc4ccco4)cc3n2)cc1OC,-18.4,-6.5,-0.6,8.7*,15.7,-12.8
CCCc1ccc(C(=O)NNC(=O)c2ccc(Br)cc2)cc1,-5.5,16.0,-2.0,-1.0,27.6,4.4
Cc1ccc(S(=O)(=O)N(C)c2ccc(OCC(=O)Nc3cccc(-n4cnnn4)c3C)cc2)cc1,-32.2,15.6,0.7,0.1,0.7,-12.1
CCCC1=C(C(=O)OCC)C(c2ccco2)C(C#N)=C(N)O1 (stereo not drawn),-5.1,13.4,0.1,1.2,-0.8,.
Cc1cccc(N(CC(=O)Nc2ccc(F)cc2)S(C)(=O)=O)c1,-5.9,-6.4,2.2,1.6,8.3,-23.5
CC(=O)O[C@]1(C(C)=O)CC[C@H]2[C@@H]3C=C(Cl)C4=CC(=O)[C@@H]5C[C@@H]5[C@]4(C)[C@H]3CC[C@@]21C,.,.,.,.,.,-3.4
O=C(Nc1cccc(S(=O)(=O)NC2=NCCCCC2)c1)c1cc(-c2ccco2)nc2ccccc12,-33.3,26.1,-0.4,-2.6,81.2*,2.7
CN(C)c1cc(Nc2ccc(O)cc2)c([N+](=O)[O-])c2nonc12,4.5,.,-4.4,9.1*,34.0,68.9
COc1ccccc1C#Cc1ccc2c(=O)c3ccccc3n(C)c2c1,-17.8,26.0,6.8*,0.0,3.8,-1.4
O=C(/C=C/c1ccccc1)c1ccccn1,-6.3,-3.9,-1.3,9.1*,13.1,-31.9
Cc1cc(C)cc(NC(=O)CCn2ccnc2)c1,-3.4,18.5,-2.8,-3.0,15.6,-19.3
CCn1c2ccccc2c2nc3cc(OC)c(OC)cc3nc21,-7.2,5.9,-1.0,2.8,3.5,4.8
CC(C)(C)NC(=O)NCc1cccnc1,2.1,.,-0.5,-1.3,21.2,-17.0
C[C@H](CCC(=O)O)[C@H]1CC[C@H]2[C@@H]3CC[C@@H]4C[C@H](O)CC[C@]4(C)[C@H]3C[C@H](O)[C@]12C,.,.,.,.,.,422.2*
O=C(CCN1CCC(c2ccccc2)C1)c1ccccc1 (stereo not drawn),3.0,22.9*,-1.8,-1.9,15.2,-4.8
Cc1ccc(S(=O)(=O)Nc2ncnc3ccccc23)cc1,-10.1,27.0,-2.2,1.0,12.1,-19.9
C[C@]12C[C@H](O)[C@@H]3c4ccc(O)cc4CCC3[C@@H]1CCC2=O (stereo partly drawn),-5.4,.,0.1,-0.5,14.2,352.6
Cc1ccc(-c2cc(-c3ccco3)c(C#N)c(=O)[nH]2)cc1,-27.1,.,1.2,1.9,61.5*,-7.7
SMILES,FID counter,NALP1 yeast inh,IMP-1 inhibitor,VIM-2 inhibitor,UBC9 SUMO inh,Mot1-301 SUMO
O=C(O)c1cccc(-c2ccc(/C=N/n3cnnc3)o2)c1,1.0,-18.1,-2.8,11.0*,7.9,-21.9
COc1ccc(C(N)c2nccc3cc(OC)c(OC)cc23)cc1OC (stereo not drawn),12.4,8.6,2.1,7.8*,69.2,58.0
O=C(CN1CCN(S(=O)(=O)/C=C/c2ccccc2)CC1)Nc1ccccc1N1CCOCC1,-46.2,.,-1.6,0.6,-17.7,-44.5
Cc1ccc(S(=O)(=O)NCC(=O)OCC(=O)c2ccc(Cl)s2)cc1,-21.5,9.1,-0.2,-0.1,-10.3,352.8*
Cc1ccc(S(=O)(=O)NCCC(=O)Nc2nccs2)cc1,-2.2,-4.1,-3.2,0.6,-7.1,-12.8
C=CCOc1c(Br)cc(CNc2ccc(NC(=O)C(C)C)c(OC)c2)cc1OC,-8.1,-9.4,-2.5,-0.6,-9.6,8.2
COc1ccc(NC(=O)Nc2cccc3c2O[C@H](CN(C)C(=O)Nc2ccc4c(c2)OCO4)[C@@H](C)CN([C@H](C)CO)C3=O)cc1,.,.,.,.,.,-11.8
CC1CCCCC12NC(=O)N(CC(=O)Nc1ccccc1-c1ccccc1)C2=O (stereo not drawn),-23.6,37.1*,-0.9,-1.6,14.2,5.1
CC(=O)n1c2ccccc2c2c1c1ccccc1n2C,2.0,22.9,-1.8,0.1,21.7,3.3
O=C(Nc1ccc(Br)cc1)C(c1ccccc1)c1ccccc1,-3.8,5.0,-1.2,-1.4,14.6,801.3*
COc1cc(-c2nnc(SCc3cc(=O)oc4cc(O)c(O)cc34)o2)cc(OC)c1OC,-23.0,44.8*,-6.5,2.2,40.9,-16.6
CCN1CCN(CC(=O)Nc2ccccc2)C(=O)C1=O,2.4,-14.0,4.6*,4.7,9.0,183.9
Cc1c(O)nc(SCC(=O)Nc2nccs2)n(-c2ccccc2F)c1=O,-18.5,40.6*,-2.1,-2.4,-5.4,-3.6
CSCCC(NC(=O)COc1ccccc1)C(=O)N1CCCC(C(F)(F)F)C1 (stereo not drawn),.,.,.,.,.,-11.8
Cc1ccc(Nc2cc(C)c3c(O)cccc3n2)cc1C,13.8,.,-0.3,3.3,-4.2,53.3
Cn1nnnc1SCc1ccc(CSc2nnnn2C)cc1,-2.9,0.3,-1.3,-2.8,5.5,-23.5
